Some results are limits rather than exact numbers.

The target in assay [1] is T1, TRPV1 (Homo sapiens, UniProt Q8NER1). The experiment in a line: Activity type at TRPV1.
Assay [2] addresses T1, TRPV1. The class given is binding. Conditions: human versus rat TRPV1.
Assay [3] deals with T1, TRPV1. The experiment in a line: Predicted improvement of specific to nonspecific binding from Kd/Ki and Log P. Conditions: from Log P values.
For assay [4], the target named is T1, TRPV1. The experiment in a line: Time course of binding of 13 to human TRPV1 and its release. The gist of the method: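 Membranes (~20 μg protein) from CHO cells expressing human TRPV1 were incubated with the tritiated test ligand in DPBS with 0.25 mg/mL BSA at 37 °C for varied times. Alternatively, after 60 min, 50 nM unlabeled reference vanilloid was added for varied times at 37 °C or at 0 °C after chilling. Workup: α1-acid glycoprotein (2 mg/mL stock), 10 min at 0 °C, pelleting, scintillation counting. Values relative to controls; triplicate means.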

Assay [5] deals with T1, TRPV1. The class given is binding. The following applies: treated versus control.

T1 sequence (Q8NER1 whole entry): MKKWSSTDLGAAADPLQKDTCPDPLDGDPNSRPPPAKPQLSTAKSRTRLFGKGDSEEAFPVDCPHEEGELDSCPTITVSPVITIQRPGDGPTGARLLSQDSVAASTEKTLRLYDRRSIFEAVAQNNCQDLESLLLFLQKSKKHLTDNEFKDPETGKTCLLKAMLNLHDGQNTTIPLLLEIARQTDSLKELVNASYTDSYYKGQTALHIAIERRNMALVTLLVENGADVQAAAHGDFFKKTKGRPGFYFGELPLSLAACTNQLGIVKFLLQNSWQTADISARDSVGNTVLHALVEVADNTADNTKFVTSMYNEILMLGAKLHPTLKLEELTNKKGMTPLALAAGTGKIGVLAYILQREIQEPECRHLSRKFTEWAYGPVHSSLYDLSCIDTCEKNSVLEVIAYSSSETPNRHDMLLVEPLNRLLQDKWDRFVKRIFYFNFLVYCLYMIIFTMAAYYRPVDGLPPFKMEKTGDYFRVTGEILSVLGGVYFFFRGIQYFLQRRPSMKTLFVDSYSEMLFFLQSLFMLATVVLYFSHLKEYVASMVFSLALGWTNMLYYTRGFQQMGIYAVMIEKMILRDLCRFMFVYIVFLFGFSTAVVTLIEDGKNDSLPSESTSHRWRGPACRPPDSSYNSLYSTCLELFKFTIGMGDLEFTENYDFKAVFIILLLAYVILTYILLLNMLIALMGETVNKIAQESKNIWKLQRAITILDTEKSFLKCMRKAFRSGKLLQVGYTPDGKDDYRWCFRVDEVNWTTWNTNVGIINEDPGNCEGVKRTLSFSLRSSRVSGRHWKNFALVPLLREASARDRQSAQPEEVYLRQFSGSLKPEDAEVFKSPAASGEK

On to `CC(C)(C)c1ccc2c(c1)CC[C@H]2NC(=O)Nc1cccc2cnccc12` [A-778317, 1-((R)-5-tert-butyl-indan-1-yl)3-isoquinolin-5-yl-urea], for which the activity entry in assay [1] is listed as “antagonist”.
Turning to `C=C(C)[C@]12C[C@@H](C)[C@@]34O[C@](Cc5ccccc5)(O[C@@H]1[C@@H]3C=C(COC(=O)Cc1ccc(O)c(OC)c1)C[C@]1(O)C(=O)C(C)=C[C@@H]41)O2` [compound 1, resiniferatoxin], the “human TRPV1 less sensitive (weaker binding) than rat/rodent TRPV1” value in assay [2] was “approximately 20 fold”. The activity entry in assay [1] was “agonist”. In assay [3], the “Improvement over 1 from the formula ((Kd RTX × 10^LogP RTX)/(Ki compound × 10^Log P compound))” value is 1 fold.
With `CC1CCN(c2nc(C(F)(F)F)ccc2CNC(=O)Nc2cccc3c2OCC(=O)N3)CC1` [compound 12, 1-((2-(4-methylpiperidin-1-yl)-6-(trifluoromethyl)pyridin-3-yl)methyl)-3-(3-oxo-3,4-dihydro-2H-benzo[b][1,4]oxazin-8-yl)urea], the activity entry in assay [1] is listed as “antagonist”. The “Improvement over 1 from the formula ((Kd RTX × 10^LogP RTX)/(Ki compound × 10^Log P compound))” value in assay [3] is reported as 45.6 fold.
Consider `[3H]CC1([3H])CCN(c2nc(C(F)(F)F)ccc2CNC(=O)Nc2cccc3c2OCC(=O)N3)CC1` [compound 13, 1-((2-(4-(methyl-[^3H])piperidin-1-yl-4-[^3H])-6-(trifluoromethyl)pyridin-3-yl)methyl)-3-(3-oxo-3,4-dihydro-2H-benzo[b][1,4]oxazin-8-yl)urea], for which the “specific binding at 0 °C over the time for assay workup” value in assay [4] (0 °C, after nonradioactive 1 (50 nM)) is “stable”. Besides, in assay [4] (37 °C), the “time by which specific binding was largely complete” value is listed as at most 5 min. For the same molecule, the “time for almost full release of specifically bound ligand” value in assay [4] (37 °C, after nonradioactive 1 (50 nM)) is recorded as at most 2 min. For the same molecule, the “change of affinity by PMA and cyclosporin A treatment” value in assay [5] is listed as “no appreciable change”.

These data come from publication PMC6959550 (Journal of medicinal chemistry, 2017).
